For series [1], the target named is Amyloid-beta precursor protein (Homo sapiens) (UniProt P05067). Briefly: Inhibition of Amyloid beta (1 to 42) (unknown origin) self aggregation at 20 uM for 24 hrs by Thioflavin T-based fluorometric assay. The method, boiled down: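 Aβ1–42 was HFIP-pretreated and dissolved in DMSO to a 200 μM stock. It was mixed with compound in PBS pH 7.4, compound final 20 μM. Incubation was 24 h at room temperature with shaking. 5 μM ThT in 50 mM glycine–NaOH pH 8.5 was then added. Fluorescence was read at ex 435 nm / em 490 nm. Mean ± SD of three independent measurements, each in duplicate.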

Series [2] relates to BV-2. Briefly: Neuroprotective activity in mouse BV2 cells assessed as inhibition of LPS-stimulated IL6 production preincubated for 3 hrs followed by LPS treatment for 12 hrs by ELISA. Type of series: functional, cell-based. The gist of the method: (§1)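 BV-2 microglia were seeded 2 × 10^4 cells/well and pretreated 3 h with compound at 0.0016, 0.008, 0.04, 0.2 and 1 μmol/L. They were then stimulated with LPS (1 μg/mL) for 12 h. Clarified supernatants were assayed by ELISA for the named cytokine.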
A general note: ELISA stands for enzyme-linked immunosorbent assay.

Series [3] relates to BV-2. The experiment in a line: Neuroprotective activity in mouse BV2 cells assessed as inhibition of LPS-stimulated TNFalpha production preincubated for 3 hrs followed by LPS treatment for 12 hrs by ELISA. Format: functional, cell-based. The gist of the method:
as §1

Series [4] has as its system BV-2. Briefly: Neuroprotective activity in mouse BV2 cells assessed as inhibition of LPS-stimulated IL-1beta production preincubated for 3 hrs followed by LPS treatment for 12 hrs by ELISA. Type of series: functional, cell-based. The method, boiled down:
as §1

Series [5] is described as follows: Cytotoxicity against mouse BV2 cells assessed as cell viability at 0.008 to 5 umol/L by MTT assay in presence of LPS. Format: cell-based. The note with it: bv-2. The gist of the method: (§2)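 BV-2 murine microglia kept in DMEM-H with 10% FBS at 37 °C, 5% CO2. Cells seeded 1 × 10^4 cells/well and cultured 24 h. Compound then added at 0.008, 0.04, 0.2, 1 and 5 μmol/L, with or without LPS. Viability read by MTT as absorbance at 490 nm.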
Background: Tetrazolium dyes change colour on reduction, which living cells bring about.

A short description of series [6]: Cytotoxicity against mouse BV2 cells assessed as cell viability at 5 uM by MTT assay. Type of series: cell-based. The settings on record: bv-2, 5 µM. The gist of the method:
as §2

Series [7] concerns the target Amyloid-beta precursor protein (Homo sapiens) (UniProt P05067). Briefly: Inhibition of Amyloid beta (1 to 42 residues) (unknown origin) assessed as no fibril formation at 50 uM after 4 days by atomic force microscopic analysis. The method, boiled down: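 Aβ1–42 was pretreated with HFIP and taken up in DMSO. It was incubated in PBS pH 7.4 for 4 days at 30 °C, with or without compound. Final concentrations were 25 μM peptide and 50 μM compound. 10 μL aliquots were deposited on mica for 10 min, rinsed with water and dried under nitrogen. Samples were imaged by tapping-mode AFM.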

The target is the same in series [8]. Briefly: Inhibition of Amyloid beta (1 to 42) (unknown origin) self aggregation for 24 hrs by Thioflavin T-based fluorometric assay.
In series [9] the test system is SH-SY5Y. The experiment in a line: Neuroprotective activity against LPS-stimulated toxicity in human SH-SY5Y cells using compound-conditioned media from LPS-stimulated BV2 cells by MTT assay. Format: functional, cell-based. The gist of the method:
(§3)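 BV-2 cells were seeded 2 × 10^4/well and pretreated 3 h with compound at 0.2, 1 and 5 μM. They were then stimulated 12 h with LPS 1 μg/mL, and the supernatant was clarified as conditioned medium. SH-SY5Y cells were seeded 5 × 10^3/well, grown 24 h and serum-starved overnight, then exposed to the conditioned medium. Viability was read by MTT at 490 nm. Mean ± SD of three independent experiments.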

The test system of series [10] is SH-SY5Y. The experiment in a line: Neuroprotective activity against LPS-induced toxicity in human SH-SY5Y cells assessed as cell viability using compound-conditioned media from LPS-stimulated BV2 cells at 5 uM by MTT assay. Type of series: functional. The gist of the method:
as §3

Series [11] addresses Myeloid differentiation primary response protein MyD88 (Homo sapiens) (UniProt Q99836). Briefly: Inhibition of Flag-tagged MyD88-HA-tagged MyD88 (unknown origin) homodimerization transfected in HEK293 cells after 7 hrs by Co-immunoprecipitation assay. Type of series: cell-based. The gist of the method: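 HEK293 cells were seeded at 9 × 10^5/well and transfected with Flag-MyD88 and HA-MyD88 plasmids. Compound was added 7 h after transfection at 10 and 40 μM. Cells were harvested 24 h post-transfection and lysed in RIPA. Lysates were precleared with protein A/G beads and immunoprecipitated with anti-HA on A/G beads at 4 °C. Captured Flag-MyD88 was detected by western blot.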

Series [12] relates to SH-SY5Y. Briefly: Cytotoxicity against human SH-SY5Y cells at 5 uM by MTT assay. Type of series: cell-based. The method, boiled down: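 SH-SY5Y (DMEM/F-12, 10% FBS, 37 °C, 5% CO2) seeded 1 × 10^4 cells/well, grown 24 h, then exposed to compound at 0.04, 0.2, 1 and 5 μmol/L for 24 h. MTT added for a further 4 h; absorbance read at 490 nm. Mean ± SD of three independent experiments.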

The source made the active and inactive calls. The calls are words filed in the database; no cut-off is given here.

Chain of Amyloid-beta precursor protein (Homo sapiens) (P05067 whole entry, the tested form may be a part): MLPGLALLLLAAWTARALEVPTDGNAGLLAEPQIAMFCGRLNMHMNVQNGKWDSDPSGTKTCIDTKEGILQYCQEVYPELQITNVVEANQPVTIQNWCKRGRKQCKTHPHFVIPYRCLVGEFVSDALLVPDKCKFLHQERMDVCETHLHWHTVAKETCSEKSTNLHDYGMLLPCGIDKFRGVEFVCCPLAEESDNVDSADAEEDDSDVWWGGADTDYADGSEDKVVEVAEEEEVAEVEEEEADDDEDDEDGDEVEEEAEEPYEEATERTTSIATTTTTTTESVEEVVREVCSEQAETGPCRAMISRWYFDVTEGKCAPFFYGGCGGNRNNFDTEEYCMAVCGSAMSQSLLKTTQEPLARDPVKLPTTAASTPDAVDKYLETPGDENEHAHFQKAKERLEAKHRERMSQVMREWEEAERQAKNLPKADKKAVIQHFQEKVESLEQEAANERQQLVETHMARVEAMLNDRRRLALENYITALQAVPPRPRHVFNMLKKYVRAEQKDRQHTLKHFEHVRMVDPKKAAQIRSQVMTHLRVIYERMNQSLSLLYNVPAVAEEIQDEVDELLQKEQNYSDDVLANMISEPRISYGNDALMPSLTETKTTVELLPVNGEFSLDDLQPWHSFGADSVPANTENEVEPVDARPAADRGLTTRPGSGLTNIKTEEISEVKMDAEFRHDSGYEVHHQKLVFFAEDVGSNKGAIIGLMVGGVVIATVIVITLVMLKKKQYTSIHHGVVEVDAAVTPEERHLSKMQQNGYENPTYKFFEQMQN
Chain of Myeloid differentiation primary response protein MyD88 (Homo sapiens) (Q99836 whole entry): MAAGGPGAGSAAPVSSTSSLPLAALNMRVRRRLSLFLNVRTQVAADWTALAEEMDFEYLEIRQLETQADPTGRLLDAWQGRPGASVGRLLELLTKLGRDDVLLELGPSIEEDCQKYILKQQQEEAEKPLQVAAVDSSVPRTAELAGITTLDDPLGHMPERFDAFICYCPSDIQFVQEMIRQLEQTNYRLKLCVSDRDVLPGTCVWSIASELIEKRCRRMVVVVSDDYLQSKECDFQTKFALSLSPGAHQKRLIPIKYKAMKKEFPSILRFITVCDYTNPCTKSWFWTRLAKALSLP

A word on the inhibition: it is the relative decrease from the control value, in per cent. For orientation: IC50 means the point on the concentration scale where inhibition reaches its midpoint. On to `COC(=O)c1ccc(CN2C(=O)C[C@@H](c3ccccc3Cl)[C@H]([N+](=O)[O-])[C@H]2c2ccc(O)cc2)cc1` (racemic), for which, in series [1], the inhibition turned out to be 33.1%. Moreover, the Activity entry in series [2], in [3] and in series [4] was “Dose-dependent effect” in each case. Besides, the concentration for half-maximal inhibition (IC50) in series [2] was determined as 80 nM; in series [3], 90 nM; in [4], 3490 nM.

In series [1], `COc1cccc(CN2C(=O)C[C@@H](c3cc(OC)cc(OC)c3)[C@H]([N+](=O)[O-])[C@H]2c2ccc(O)cc2)c1` (racemic) returned an inhibition of 56.9%. The Activity result in series [2], in series [3] and in series [4] was “Dose-dependent effect” each time. For the same compound, the half-inhibitory concentration (IC50) was 170 nM in [2], 20 nM in series [3] and 850 nM in series [4].

As to `COc1cc(OC)cc([C@@H]2CC(=O)N(Cc3ccc(OC)c(OC)c3)[C@H](c3ccc(O)cc3)[C@H]2[N+](=O)[O-])c1` (racemic), the Activity result was “Non-toxic” in series [5]; “Non-toxic” in series [6]; “Dose-dependent effect” in series [2]; “Dose-dependent effect” in series [9]; 82.92% in series [10]; “Dose-dependent effect” in series [3]. The Activity result is “Dose-dependent effect” in series [4] and “Non-toxic” in series [12]. Besides, the results for the inhibition in [1], in [8] and in [11] were 59.1%, “Dose-dependent effect” and “Dose-dependent effect”, respectively. The inhibition entry in [7] was “Active”. Also, the IC50 amounted to 30 nM in series [2], 80 nM in series [3] and 210 nM in series [4].

With `COC(=O)c1ccc(CN2C(=O)C[C@@H](c3ccccc3)[C@H]([N+](=O)[O-])[C@H]2c2ccc(O)cc2)cc1` (racemic), in series [1], the inhibition came to 36.3%.

As for `COc1cc(OC)cc([C@@H]2CC(=O)N(Cc3ccccc3)[C@H](c3ccc(O)cc3)[C@H]2[N+](=O)[O-])c1` (racemic), the inhibition in [1] worked out at 55%.

In turn, `COc1cc(OC)cc([C@@H]2CC(=O)N(Cc3cccnc3)[C@H](c3ccc(O)cc3)[C@H]2[N+](=O)[O-])c1` (racemic) displayed an inhibition in series [1] of 54%.

Compound `COc1cc([C@@H]2[C@@H]([N+](=O)[O-])[C@H](c3ccccc3Cl)CC(=O)N2Cc2ccccc2)ccc1O` (racemic) gave an inhibition in [1] of 11.8%.

In the case of `COc1ccc(CN2C(=O)C[C@@H](c3ccc(C)cc3)[C@H]([N+](=O)[O-])[C@H]2c2ccc(O)cc2)cc1` (racemic), the inhibition in [1] worked out at 30.6%.

As for `COc1ccc(CN2C(=O)C[C@@H](c3ccccc3)[C@H]([N+](=O)[O-])[C@H]2c2ccc(O)cc2)cc1` (racemic), the inhibition in series [1] stood at 46.1%.

Take `COc1ccc(CN2C(=O)C[C@@H](c3ccccc3)[C@H]([N+](=O)[O-])[C@H]2c2ccc(O)cc2)cc1OC` (racemic): in [1], the inhibition was 49.2%.

Consider `COc1ccc(CN2C(=O)C[C@@H](c3ccccc3Cl)[C@H]([N+](=O)[O-])[C@H]2c2ccc(O)cc2)cc1` (racemic), for which, in series [1], the inhibition was 28.7%.

For the compound `COc1cccc(CN2C(=O)C[C@@H](c3ccc(C)cc3)[C@H]([N+](=O)[O-])[C@H]2c2ccc(O)cc2)c1` (racemic), in series [1], the inhibition was determined as 48.9%.

As for `COc1cccc(CN2C(=O)C[C@@H](c3ccccc3)[C@H]([N+](=O)[O-])[C@H]2c2ccc(O)cc2)c1` (racemic), the inhibition in series [1] is 51.7%.

`COc1cccc(CN2C(=O)C[C@@H](c3ccccc3Cl)[C@H]([N+](=O)[O-])[C@H]2c2ccc(O)cc2)c1` (racemic) returned an inhibition in series [1] of 50%.

For `Cc1ccc(CN2C(=O)C[C@@H](c3ccc(C)cc3)[C@H]([N+](=O)[O-])[C@H]2c2ccc(O)cc2)cc1` (racemic), in [1], the inhibition was determined as 42.1%.

In [1], `Cc1ccc(CN2C(=O)C[C@@H](c3ccccc3)[C@H]([N+](=O)[O-])[C@H]2c2ccc(O)cc2)cc1` (racemic) yielded an inhibition of 39.9%.

For the compound `Cc1ccc(CN2C(=O)C[C@@H](c3ccccc3Cl)[C@H]([N+](=O)[O-])[C@H]2c2ccc(O)cc2)cc1` (racemic), in series [1], the inhibition was 46.1%.

As to `Cc1ccc([C@@H]2CC(=O)N(Cc3ccccc3)[C@H](c3ccc(O)cc3)[C@H]2[N+](=O)[O-])cc1` (racemic), in [1], the inhibition is 44.1%.

For the compound `O=C1C[C@@H](c2ccccc2)[C@H]([N+](=O)[O-])[C@@H](c2ccc(O)cc2)N1Cc1ccc(F)cc1` (racemic), in series [1], the inhibition was 6.39%.

Take `O=C1C[C@@H](c2ccccc2)[C@H]([N+](=O)[O-])[C@@H](c2ccc(O)cc2)N1Cc1ccccc1` (racemic): the inhibition in series [1] worked out at 43.6%.

As for `O=C1C[C@@H](c2ccccc2)[C@H]([N+](=O)[O-])[C@@H](c2ccc(O)cc2)N1Cc1cccnc1` (racemic), the inhibition was 43.3% in series [1] and “Dose-dependent effect” in series [8].

Regarding `O=C1C[C@@H](c2ccccc2Cl)[C@H]([N+](=O)[O-])[C@@H](c2ccc(O)cc2)N1Cc1ccccc1` (racemic), the inhibition in series [1] was determined as 11.2%.

`O=C1C[C@@H](c2ccccc2Cl)[C@H]([N+](=O)[O-])[C@@H](c2ccc(O)cc2)N1Cc1cccnc1` (racemic): in series [1], the inhibition worked out at 41.6%.

The values are drawn from ChEMBL document CHEMBL3774362, “Design, synthesis, and evaluation of 2-piperidone derivatives for the inhibition of β-amyloid aggregation and inflammation mediated neurotoxicity” (Bioorg Med Chem, 2016).
